Measurements taken from the EternaBench riboswitch data.

Tested on: MS2 coat protein
Assay: apparent Kd, MS2 coat protein; higher = weaker binding; RNA-MaP array; FMN 200 µM where present
Method in brief: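 Stalled E. coli RNA polymerase produced the designs on Illumina sequencing-chip clusters. SNAP-549-labelled MS2 coat protein was added from 0.7 or 1.5 nM, doubling to 3 µM, without and then with constant ligand, in 100 mM Tris-HCl pH 7.5, 80 mM KCl, 4 mM MgCl2, BSA, DTT, yeast tRNA and Tween-20. The apparent Kd is the median of filtered per-cluster fits of green signal normalised to red-channel RNA signal and control-cluster median Fmax.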

[1] = designed as: OFF switch for flavin mononucleotide, no ligand
[2] = ligand present: flavin mononucleotide, designed as: OFF switch for flavin mononucleotide
[3] = designed as: ON switch for flavin mononucleotide, no ligand
[4] = ligand present: flavin mononucleotide, designed as: ON switch for flavin mononucleotide

For “GAGGCCAAAACAUGAGGAUCACCCAUGUGAGUGGUCCGAAUAUAGGAUAUCCACACGAGAAGUGUGGAGAAGGAUAAUGGCGUC”, the “apparent Kd” value [1] was 321 nM and the “apparent Kd” value [2] was 547 nM.
In the case of “UCGAUGCUAGGAUAUACUUAUAAAACCACUGUAGAGUCCUCACAUGAGGAUCACCCAUGUAGAAGGAGCAUCUA”, the “apparent Kd” value [1] is reported as 25.9 nM and the “apparent Kd” value [2] is reported as 46.4 nM.
“UUUUGAUGAGGAUAUCGAGGUUAGUACAUGAGGAUCACCCAUGUUAUCCAGGUGUCGGUUCGAGAAGGUAUUGGAC” was tested, and the “apparent Kd” value [1] was 18.5 nM and the “apparent Kd” value [2] was 22.9 nM.
“CUAUUACGAGGAUAUCGUCAGAGUCACAUGAGGAUCACCCAUGUAUCCCACGGACCGGAAUGAGAAGGCGUUCAUG” was tested, and the “apparent Kd” value [1] was 288 nM and the “apparent Kd” value [2] was 769 nM.
“AAUAAUCAGUAAGGAUAUACUAGCGAUUAGCUUGUAGAAGGUACAGUCUUAUGUAUAACAUGUUAACAUGAGGAUCACCCAUGU” was tested, and the “apparent Kd” value [3] was 62.9 nM and the “apparent Kd” value [4] was 33.3 nM.
For “CGUUUUUAUGUAGGAUAUGCUUGUGGUAAGAUAGCAGAAGGACAUGAGGAUCACCCAUGUUAAUGAUAGAGAUUUUAUGUUGCG”, the “apparent Kd” value [1] was 37.9 nM and the “apparent Kd” value [2] was 50.2 nM.
“CCGGAUAUGCAGGAUAUCGAAUCGGAAACGAUUCGAGAAGGGUAUACAUGAGGAUCACCCAUGUGUCCUACCGG” was tested, and the “apparent Kd” value [1] was 24.9 nM and the “apparent Kd” value [2] was 31.6 nM.
In the case of “CAUGUCCUCACAGGAUAUGCACCACUUUGUGGUGCAGAAGGGUGAAUACAUGAGGAUCACCCAUGUGGACAUGAUAUAUUUAAG”, the “apparent Kd” value [3] is reported as 1200 nM and the “apparent Kd” value [4] is reported as 75.4 nM.
With “UCAUGCAUAGCGAUAUGAUCGAGAGAUCAUGUCGCUAAAUUUAGAAGGACAUGAGGAUCACCCAUGUAGGAUAUGGGAGCAUGA” the “apparent Kd” value [3] was 43 nM and the “apparent Kd” value [4] was 11 nM.
In the case of “AAUUCGGCAGGAUAUACAUGAGGAUCACCCAUGUAAAUUUUUCGUUUAACUUGAAUGUGUAGAAGGGCCAUUUA”, the “apparent Kd” value [2] is reported as 22.6 nM.
For “UACAGCGUAGAUAAUAAUGAUUACAUGAGGAUCACCCAUGUAUAGGAUAUGCAGUGGAAUACACUGCAGAAGGAUACAUCGCUG”, the “apparent Kd” value [1] was 17 nM and the “apparent Kd” value [2] was 37 nM.
In the case of “AGAAACUACGAGAAGGACAAAAAAGGUGCCGCAAACAUGAGGAUCACCCAUGUAGGAUAUCGUAGUUUCAGGAUCGUGAGAUCA”, the “apparent Kd” value [1] is reported as 16.5 nM and the “apparent Kd” value [2] is reported as 98.3 nM.
For “AACAUACAUGAGGAUCACCCAUGUUCCGGCAGGACAGGAUAUACAUCGAAAGUGUUAUAAGUAGAAGGGUCAUAAA”, the “apparent Kd” value [3] was 77.8 nM and the “apparent Kd” value [4] was 71.2 nM.
In the case of “AAAAUCUAUACAGGAUAUCCAUACGCUGCAUACGGAGAAGGGUAACAAUCAUGAGGACAUGAGGAUCACCCAUGUUGUGACCAU”, the “apparent Kd” value [3] is reported as 232 nM and the “apparent Kd” value [4] is reported as 76.1 nM.
“UGUUGUAUUACAGGAUAUCUAGUAUUUUUAUUAAGAGAAGGGUAUUCACAUGAGGAUCACCCAUGUAUAUACGAGGAAGUUGUG” was tested, and the “apparent Kd” value [3] was 42.4 nM and the “apparent Kd” value [4] was 42.4 nM.
For “GGCGAACGGGCUUACAUGAGGAUCACCCAUGUAGACUCAUGGUAGGAUAUGCUGAACAAAGUUCAGCAGAAGGGCCGGUGAGCU”, the “apparent Kd” value [3] was 86.6 nM and the “apparent Kd” value [4] was 46.3 nM.
“GGAAAACAUGAGGAUCACCCAUGUGAGGAUAUCGAUGUCCAGGGCCUGCUGCGGGACUCGAGAAGGCAGUGGGA” was tested, and the “apparent Kd” value [1] was 41.2 nM and the “apparent Kd” value [2] was 21.7 nM.
“ACAUACAUUCGAGGAUAUCGGUGAACAAAUUAACGAGAAGGCGAUAUAAUUUUUAAUCUUAUGAACAUGAGGAUCACCCAUGUA” was tested, and the “apparent Kd” value [3] was 22.3 nM and the “apparent Kd” value [4] was 20.4 nM.
In the case of “CUACUUAGCCAGAAGGCAAGAGGUACAUGAGGAUCACCCAUGUAGUGAUUGAGGAUAUGGCAAGGUUCUAUGGUGCGUCUAGCC”, the “apparent Kd” value [3] is reported as 7.53 nM and the “apparent Kd” value [4] is reported as 5.12 nM.
In the case of “GCGCAAACGCCAAAAGGCGAAACAACAUGAGGAUCACCCAUGUAGGAUAUCGAUUGCUUUGCAGUCGAGAAGGACAUAAUGCGC”, the “apparent Kd” value [1] is reported as 17.1 nM and the “apparent Kd” value [2] is reported as 16.1 nM.
With “UGGAUGUAGGAGAAGGAGGACUUCAUGAGGAUCACCCAUGUGUUAGUACUUAGGAUAUUUGACAACAUGAGGAUCACCCAUGUG” the “apparent Kd” value [3] was 105 nM and the “apparent Kd” value [4] was 96.4 nM.
“GUGGUCAGACAUGAGGAUCACCCAUGUGGAAUAAAUAACACACAGGAUAUCAAAUAUAAAAUAUAUGAGAAGGGUGGAUUGGUG” was tested, and the “apparent Kd” value [4] was 224 nM.
In the case of “GUAGAGGAUUGAGGAUAUGCAGAGAGAUCAUGCGCGUCGCGCACAUGAGGAUCACCCAUGUAAGAGCAGAAGGUAACUAUGAAC”, the “apparent Kd” value [1] is reported as 66.8 nM and the “apparent Kd” value [2] is reported as 43.4 nM.
“CGCAAACAUGAGGAUCACCCAUGUGAGGAUAUGUGAGCACGAGAAAGAUAAAGUGAGCACAGAAGGCACAAGCG” was tested, and the “apparent Kd” value [1] was 60.4 nM and the “apparent Kd” value [2] was 62.9 nM.
For “CGGUCGAUAUCAGGAUAUCGUUUAAUUACAUGAGGAUCACCCAUGUUGACAAGGAAUAUAACUUGCGAGAAGGGAUUACGAUCG”, the “apparent Kd” value [3] was 9.33 nM and the “apparent Kd” value [4] was 6.47 nM.
With “ACAGCUGAAGGAUAUACUUGGAAAAAAAAAAAAAAAAAAAAACAUGAGGAUCACCCAUGUAGAAGGUCAGCUGA” the “apparent Kd” value [1] was 52.9 nM and the “apparent Kd” value [2] was 78.5 nM.
“CAGGAGAACACAGGAUAUCCGUAAAACAUGAGGAUCACCCAUGUUUGUGGCCCGCCAGGGCUGACGGAGAAGGGUGACUCGCAC” was tested, and the “apparent Kd” value [3] was 6.69 nM and the “apparent Kd” value [4] was 5.61 nM.
“UAAAAGACUAGUAUGGUAACGAUCACAUGAGGAUCACCCAUGUAGGAUAUGAGCAGAAAAUCUGCUCAGAAGGACAUGCUAGUC” was tested, and the “apparent Kd” value [1] was 5.8 nM and the “apparent Kd” value [2] was 9.08 nM.
“UUUGCAUACCGAGGAUAUUCAUAUAAUAAAUAAACAUGAGGAUCACCCAUGUGGCGAAAGCCUAGGGAGAAGGCGGAAUGCUUU” was tested, and the “apparent Kd” value [3] was 162 nM and the “apparent Kd” value [4] was 30.1 nM.
“UGGUACUAGGGAGGAUAUGGGAAGAUACAUGAGGAUCACCCAUGUUUAAGAAUGCUGAGAGGCAACUAGAAGGCCCUAGUACCU” was tested, and the “apparent Kd” value [3] was 439 nM and the “apparent Kd” value [4] was 20.9 nM.
In the case of “GAUGGACAUGAGGAUCACCCAUGUCAGGAUAUUGUUUGUGGCUAGUUUUGGUUACGGGCGAGAAGGGACUCGUC”, the “apparent Kd” value [1] is reported as 22.6 nM and the “apparent Kd” value [2] is reported as 20.7 nM.
“GUCGUGCGGCUUUGCUGUACGAGUACAUGAGGAUCACCCAUGUAGGAUAUGGUUCGUUUUGCGUGCUAGAAGGGCGUGCGUUGU” was tested, and the “apparent Kd” value [1] was 25.7 nM and the “apparent Kd” value [2] was 21.3 nM.
With “AGAUACAACCAGAAGGACAUGAGGAUCACCCAUGUAGGAUAUGGGUUACACGUGCCUGGGAAGUGUAACGACGCUACGAAGAGU” the “apparent Kd” value [3] was 31.4 nM and the “apparent Kd” value [4] was 8.3 nM.
With “UAUUUGCAAGGAUAUGAUUUAAGUAACAUGAGGAUCACCCAUGUUUUUCCGUUGUUAUGUUCAGAAGGUGCGUGAU” the “apparent Kd” value [1] was 58.6 nM and the “apparent Kd” value [2] was 74.9 nM.
In the case of “AAUAACAGAGGAUAUACUAUUUUAUGUAUUUAUUAUUUUAAACAUGAGGAUCACCCAUGUAGAAGGCUGAUUAA”, the “apparent Kd” value [1] is reported as 28.1 nM and the “apparent Kd” value [2] is reported as 30.4 nM.
In the case of “UAUGCGAGAGGAUAUACAUGAGGAUCACCCAUGUGUCCGACACAAUUCAGUUGCAUAUGUAGAAGGCUUGCGAC”, the “apparent Kd” value [1] is reported as 14.4 nM and the “apparent Kd” value [2] is reported as 19.6 nM.
For “AAUAUAAGAGCUGGCUCUAAAAGAACAUGAGGAUCACCCAUGUAGGAUAUCAGCACGAUAAGUGCUGAGAAGGACAACCAGCUC”, the “apparent Kd” value [1] was 16.7 nM and the “apparent Kd” value [2] was 15.7 nM.
With “GUAGCAUACAGAGGAUAUUCAAACCACAAAAGUGGACAUGAGGAUCACCCAUGUGGCGAAAGCCGGGAGAAGGCUGAAUGCUAC” the “apparent Kd” value [3] was 15.9 nM and the “apparent Kd” value [4] was 14.3 nM.
In the case of “ACUAUACGAGGAUAUACUGUCGGGCCUCGGACAUACAUACGACAUGAGGAUCACCCAUGUAGAAGGCGUUUACU”, the “apparent Kd” value [1] is reported as 30.4 nM and the “apparent Kd” value [2] is reported as 68.4 nM.
In the case of “AUAUUGUGAGGAUAUGAACUUAGUAUCGAAAGAUACUAUGUUCAGAAGGCACAUGAGGAUCACCCAUGUUUCUC”, the “apparent Kd” value [1] is reported as 81.7 nM and the “apparent Kd” value [2] is reported as 569 nM.
For “CAGUGCAAUGUAGGAUAUGCUCAGGAAUACUGAGCAGAAGGACAUGAGGAUCACCCAUGUAAAAUGAAAGAUAAUAAAGCACUG”, the “apparent Kd” value [1] was 16.1 nM and the “apparent Kd” value [2] was 51 nM.
In the case of “CGCUCACAUGAGGAUCACCCAUGUCCUAGGAGGUCAGGAUAUAGCCCGCAUCCGCUGCGGCUAGAAGGGACAGCUG”, the “apparent Kd” value [3] is reported as 203 nM and the “apparent Kd” value [4] is reported as 68.6 nM.
